Assays:
[1] = target: Chymotrypsinogen A (Bos taurus) (UniProt P00766); experiment: Time for which maximum percent inhibition persists was determined against alpha-chymotrypsin (17 nM); assay type: functional
How it was run: (§1)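 Enzyme incubated with excess lactone added from DMSO stock (final 10% DMSO); aliquots over 2 h diluted into substrate: chymotrypsin Suc-AAPF-pNA 315 µM, pH 7.2, 410 nm; t-PA Spectrozyme t-PA 0.2 mM, Tris-imidazole pH 8.4, 405 nm; HNE MeO-Suc-AAPV-pNA 150 µM, pH 7.4, 410 nm; plasmin Ts-GPK-pNA 157.4 µM, pH 7.8, 404 nm; thrombin Ts-GPR-pNA 75 µM, pH 8.0, 408 nm; trypsin Z-VGR-pNA 155 µM, pH 7.2, 404 nm. Activity given relative to a no-lactone control. Some runs used a 10-min substrate-free delay after dilution. ∞ means no recovery over 2 h.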

[2] = target: Chymotrypsinogen A (Bos taurus) (UniProt P00766); experiment: Time to reach maximum percent inhibition by the compound was determined against alpha-chymotrypsin (17 nM); assay type: functional
How it was run: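 α-Chymotrypsin with excess lactone (DMSO, 10% final) was sampled over 2 h into Suc-Ala-Ala-Pro-Phe-pNA (315 μM) in 0.2 M phosphate, pH 7.2. Absorbance at 410 nm gave the remaining activity versus a control without lactone. Minutes to maximal inhibition were taken.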

[3] = target: Chymotrypsinogen A (Bos taurus) (UniProt P00766); experiment: Maximum percent inhibition by the compound was determined against Chymotrypsinogen (17 nM); how it was run: as §1
[4] = target: T1, Neutrophil elastase (Homo sapiens) (UniProt P08246); experiment: Maximum percent inhibition by the compound was determined against human neutrophil elastase HNE(66 nM); how it was run: as §1
T1 sequence (whole entry): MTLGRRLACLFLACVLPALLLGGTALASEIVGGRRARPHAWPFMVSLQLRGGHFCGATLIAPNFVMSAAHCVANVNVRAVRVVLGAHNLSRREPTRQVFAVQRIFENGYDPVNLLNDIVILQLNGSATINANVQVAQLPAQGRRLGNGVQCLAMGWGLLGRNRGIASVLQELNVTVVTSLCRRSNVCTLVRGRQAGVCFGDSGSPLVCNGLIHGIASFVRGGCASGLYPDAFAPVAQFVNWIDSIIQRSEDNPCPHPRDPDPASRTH

[5] = target: T1, Neutrophil elastase (Homo sapiens); experiment: Time for which maximum percent inhibition persists was determined against human neutrophil elastase HNE(66 nM); assay type: functional; how it was run: as §1
[6] = target: T1, Neutrophil elastase (Homo sapiens); experiment: Time to reach maximum percent inhibition by the compound was determined against human neutrophil elastase HNE(66 nM); assay type: functional
How it was run: (§2)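 HNE was incubated with excess lactone in 10% final DMSO. Aliquots drawn during 2 h went into MeO-Suc-Ala-Ala-Pro-Val-pNA (150 μM) in 0.1 M phosphate, 0.5 M NaCl, pH 7.4, read at 410 nm. Activity was set relative to a lactone-free control, and the time (min) to peak inhibition was noted.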

[7] = target: Plasminogen (Homo sapiens) (UniProt P00747); experiment: Time to reach maximum percent inhibition by the compound was determined against plasmin(625 nM); assay type: functional
Sequence of Plasminogen (Homo sapiens) (P00747 97-580 limits assumed): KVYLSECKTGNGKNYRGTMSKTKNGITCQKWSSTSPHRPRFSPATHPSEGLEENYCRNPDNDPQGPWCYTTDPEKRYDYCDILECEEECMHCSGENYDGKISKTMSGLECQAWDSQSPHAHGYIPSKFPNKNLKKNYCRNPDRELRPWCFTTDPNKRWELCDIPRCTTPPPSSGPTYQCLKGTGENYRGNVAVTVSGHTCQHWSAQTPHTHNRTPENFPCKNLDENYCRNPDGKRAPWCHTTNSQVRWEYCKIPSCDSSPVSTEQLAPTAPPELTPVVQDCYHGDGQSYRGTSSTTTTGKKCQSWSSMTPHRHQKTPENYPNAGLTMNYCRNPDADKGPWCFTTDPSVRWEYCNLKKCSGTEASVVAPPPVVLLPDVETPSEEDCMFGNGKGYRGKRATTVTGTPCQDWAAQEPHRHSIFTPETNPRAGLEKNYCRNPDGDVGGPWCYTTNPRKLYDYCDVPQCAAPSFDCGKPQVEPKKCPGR
Sequence of Plasminogen (Homo sapiens) (P00747 581-810 limits assumed): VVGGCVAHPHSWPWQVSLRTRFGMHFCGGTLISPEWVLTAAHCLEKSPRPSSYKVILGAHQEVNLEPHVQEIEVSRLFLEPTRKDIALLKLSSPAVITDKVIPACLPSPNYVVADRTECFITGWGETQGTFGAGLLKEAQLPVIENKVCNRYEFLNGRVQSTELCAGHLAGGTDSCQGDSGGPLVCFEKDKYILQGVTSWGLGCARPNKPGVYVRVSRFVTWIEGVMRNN
How it was run: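 Plasmin plus excess lactone (10% final DMSO) was sampled over 2 h into Ts-Gly-Pro-Lys-pNA (157.4 μM) in 0.05 M phosphate, pH 7.8. The slope at 404 nm, relative to an enzyme-only control, gave residual activity. Minutes needed to reach maximal inhibition were reported.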

[8] = target: Plasminogen (Homo sapiens) (UniProt P00747); experiment: Substrate binding constant against plasmin
How it was run: (§3)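 Competitive substrate assay: lactone (DMSO, final 10% v/v) and chromogenic substrate combined in buffer, enzyme added, absorbance followed to steady state. Turnover-corrected semilog plot gives kobs; I0 vs I0/kobs replot (eq 6) with separately determined Km yields Ki and ka. Where no burst was seen, Ki was estimated from Km(app) replots using 15-s initial velocities. Buffers and substrates as in incubation assay.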

[9] = target: Plasminogen (Homo sapiens) (UniProt P00747); experiment: Second order rate constant against plasmin; how it was run: as §3
[10] = target: Plasminogen (Homo sapiens) (UniProt P00747); experiment: Time for which maximum percent inhibition persists was determined against plasmin(625 nM); * =no enzyme activity was recovered over 2 h; assay type: functional; how it was run: as §1
[11] = target: Plasminogen (Homo sapiens) (UniProt P00747); experiment: Maximum percent inhibition by the compound was determined against plasmin(625 nM); how it was run: as §1
[12] = target: Plasminogen (Homo sapiens) (UniProt P00747); experiment: Acylation rate constant against plasmin; how it was run: as §3
[13] = target: Tissue-type plasminogen activator (Homo sapiens) (UniProt P00750); experiment: Maximum percent inhibition persists was determined against Tissue plasminogen activator (19.4 nM); how it was run: as §1
Sequence of Tissue-type plasminogen activator (Homo sapiens) (P00750 36-562 limits assumed): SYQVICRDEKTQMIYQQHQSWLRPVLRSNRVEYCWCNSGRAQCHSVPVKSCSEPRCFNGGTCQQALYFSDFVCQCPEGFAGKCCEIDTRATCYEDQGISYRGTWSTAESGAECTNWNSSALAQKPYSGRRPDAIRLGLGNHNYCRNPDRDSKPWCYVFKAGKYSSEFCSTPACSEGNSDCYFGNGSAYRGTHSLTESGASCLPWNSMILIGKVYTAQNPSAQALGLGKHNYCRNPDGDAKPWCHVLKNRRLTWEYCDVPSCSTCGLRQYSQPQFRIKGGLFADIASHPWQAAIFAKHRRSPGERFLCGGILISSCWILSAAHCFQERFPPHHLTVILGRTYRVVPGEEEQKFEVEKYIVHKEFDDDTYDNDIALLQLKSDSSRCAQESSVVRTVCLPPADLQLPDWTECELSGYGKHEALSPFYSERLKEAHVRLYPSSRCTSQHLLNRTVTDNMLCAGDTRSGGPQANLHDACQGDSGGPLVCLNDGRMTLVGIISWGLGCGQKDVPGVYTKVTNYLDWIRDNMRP

[14] = target: Tissue-type plasminogen activator (Homo sapiens) (UniProt P00750); experiment: Time for which maximum percent inhibition persists was determined against Tissue plasminogen activator (19.4 nM); assay type: functional; how it was run: as §1
[15] = target: Tissue-type plasminogen activator (Homo sapiens) (UniProt P00750); experiment: Time to reach maximum percent inhibition by the compound was determined against Tissue plasminogen activator (19.4 nM); assay type: functional
How it was run: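 Tissue plasminogen activator was exposed to excess lactone (10% final DMSO). Over 2 h, aliquots were diluted into Spectrozyme t-PA (0.2 mM) in Tris-imidazole, I 0.3, pH 8.4. Hydrolysis at 405 nm gave residual activity relative to an enzyme-only control. The time (min) to reach maximal percent inhibition was recorded.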

[16] = target: Prothrombin (Homo sapiens) (UniProt P00734); experiment: Time for which maximum percent inhibition persists was determined against thrombin (1.93 nM); assay type: functional; how it was run: as §1
[17] = target: Prothrombin (Homo sapiens) (UniProt P00734); experiment: Time to reach maximum percent inhibition by the compound was determined against thrombin (1.93 nM); assay type: functional
How it was run: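 Thrombin was incubated with excess lactone (DMSO, 10% final). Aliquots over 2 h were diluted into Ts-Gly-Pro-Arg-pNA (75 μM) in 0.05 M phosphate, 0.01 M EDTA, 10 g/L PEG 8000, 10 mg/L aprotinin, pH 8.0, and read at 408 nm against a no-lactone control. Time to maximal inhibition was recorded.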

[18] = target: T2, Serine protease 1 (Bos taurus) (UniProt P00760); experiment: Second order rate constant against trypsin; how it was run: as §3
T2 sequence (whole entry): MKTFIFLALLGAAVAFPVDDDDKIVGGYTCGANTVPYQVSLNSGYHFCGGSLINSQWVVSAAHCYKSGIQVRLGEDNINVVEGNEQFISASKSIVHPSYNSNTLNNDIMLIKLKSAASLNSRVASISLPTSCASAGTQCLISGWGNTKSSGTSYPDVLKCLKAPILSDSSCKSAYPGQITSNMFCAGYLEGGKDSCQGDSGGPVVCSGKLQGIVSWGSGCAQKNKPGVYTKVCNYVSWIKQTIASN

[19] = target: Prothrombin (Homo sapiens) (UniProt P00734); experiment: Maximum percent inhibition by the compound was determined against thrombin (1.93 nM); how it was run: as §1
[20] = target: T2, Serine protease 1 (Bos taurus); experiment: Maximum percent inhibition by the compound was determined against trypsin (14.6 nM); how it was run: as §1
[21] = target: T2, Serine protease 1 (Bos taurus); experiment: Acylation rate constant against trypsin; how it was run: as §3
Serine protease 1 = target: T3, Serine protease 1 (Bos taurus, UniProt P00760); experiment: Decylation rate constant against trypsin
T3 sequence (P00760 whole entry): T2 sequence (whole entry)
How it was run: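 Trypsin incubated 30–45 min with excess lactone (same I0/E0 as incubation assay). Free inhibitor removed by two 1-h centrifugations at 0 °C. Activity recovery followed at room temperature against an inhibitor-free control carried through the same treatment; kd is the slope of ln remaining activity vs time. Substrate Z-Val-Gly-Arg-pNA 155 µM, 0.2 M phosphate pH 7.2, 404 nm.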

[22] = Ratio of initial inhibitor concentration to initial Chymotrypsinogen concentration
How it was run: (§4)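 Ratio I0/E0 of lactone to enzyme in the 2-h incubation assay; lactone added from DMSO stock to buffered enzyme (final 10% DMSO).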

[23] = Ratio of initial inhibitor concentration to initial HNE concentration; how it was run: as §4
[24] = Ratio of initial inhibitor concentration to initial Plasmin concentration; how it was run: as §4
[25] = Ratio of initial inhibitor concentration to initial t-PA concentration; how it was run: as §4
[26] = Ratio of initial inhibitor concentration to initial thrombin concentration; how it was run: as §4
[27] = Ratio of initial inhibitor concentration to initial trypsin concentration; how it was run: as §4
[28] = Ratio of initial inhibitor concentration to initial urokinase concentration; how it was run: as §4
[29] = target: T4, Urokinase-type plasminogen activator (Homo sapiens, UniProt P00749)
[30] = target: T4, Urokinase-type plasminogen activator; remark: listed apart in the source
[31] = target: T4, Urokinase-type plasminogen activator; remark: listed apart in the source
[32] = target: T4, Urokinase-type plasminogen activator; experiment: Substrate binding constant against Urokinase
[33] = target: T1, Neutrophil elastase (Homo sapiens); experiment: Maximum percent inhibition by the compound was determined against human neutrophil elastase (HNE); how it was run: as §1
[34] = target: T1, Neutrophil elastase (Homo sapiens); experiment: Time for which maximum percent inhibition persists was determined against human neutrophil elastase (HNE); assay type: functional; how it was run: as §1
[35] = target: T1, Neutrophil elastase (Homo sapiens); experiment: Time to reach maximum percent inhibition by the compound was determined against human neutrophil elastase (HNE); assay type: functional; how it was run: as §2
[36] = target: Plasminogen (Homo sapiens) (UniProt P00747); experiment: Time for which maximum percent inhibition persists was determined against plasmin; assay type: functional; how it was run: as §1
[37] = target: Tissue-type plasminogen activator (Homo sapiens) (UniProt P00750); experiment: Maximum percent inhibition by the compound was determined against Tissue plasminogen activator (19.4 nM); how it was run: as §1
[38] = target: T2, Serine protease 1 (Bos taurus); experiment: Substrate binding constant against trypsin; how it was run: as §3
[39] = target: T2, Serine protease 1 (Bos taurus); experiment: Time to reach maximum percent inhibition by the compound was determined against trypsin (14.6 nM); assay type: functional
How it was run: (§5)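 Trypsin was incubated with excess lactone added from DMSO stock (10% final DMSO). Aliquots taken over 2 h were diluted into Z-Val-Gly-Arg-pNA (155 μM) in 0.2 M phosphate, pH 7.2, and read at 404 nm. Activity came from the absorbance slope versus a no-lactone control. Reported are minutes to maximal inhibition and minutes it persisted; ∞ means no recovery within 2 h.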

[40] = target: T2, Serine protease 1 (Bos taurus); experiment: Time for which maximum percent inhibition persists was determined against trypsin (14.6 nM); assay type: functional; how it was run: as §5
[41] = target: T4, Urokinase-type plasminogen activator; experiment: Time for which maximum percent inhibition persists was determined against Urokinase-type plasminogen activator e (300 nM); * =no enzyme activity was recovered over 2 h; assay type: functional

TIME [1] | TIME [2] | inhibition [3] | TIME [7] | inhibition [11] | TIME [14] | TIME [15] | TIME [16] | TIME [17] | Rate [18] | inhibition [19] | inhibition [20] | Ka [21] | Ratio [22] | Ratio [23] | Ratio [24] | Ratio [25] | Ratio [26] | Ratio [27] | Ratio [28] | SMILES | other results
0.25 h | 0 h | 47% | 1 h | 97% | 0.25 h | 0 h | 0 h | 1.5 h | 0.13 ka/Ks | 38% | 99% | 0.54 min⁻¹ | 118 Io/Eo | 36 Io/Eo | 16 Io/Eo | 100 Io/Eo | 518 Io/Eo | 86 Io/Eo | 50 Io/Eo | N=C(N)Nc1ccc(C2CC(=O)O/C(=C/I)C2)cc1 (stereo not given) | inhibition [4]: 67%; TIME [5]: 0.25 h; TIME [6]: 0.25 h; Ks [8]: 11 µM; Rate [9]: 0.9 ka/Ks; TIME [10]: No enzyme activity; Ka [12]: 11 min⁻¹; inhibition [13]: 22%; Kd (Serine protease 1): 0.00033 s⁻¹; Ks [29]: 7.83 µM; Rate [30]: 0.33 ka/Ks; Ka [31]: 2.61 min⁻¹; Ks [32]: 7.83 µM
0 h | 0.75 h | 58% | 0 h | 99% | 0 h | 0 h | 0 h | 0 h | 62 ka/Ks | 7% | 97% | 14 min⁻¹ | 118 Io/Eo | 36 Io/Eo | 16 Io/Eo | 100 Io/Eo | 518 Io/Eo | 86 Io/Eo | 50 Io/Eo | C=C1CCC(c2ccc(NC(=N)N)cc2)C(=O)O1 (stereo not given) | inhibition [33]: 22%; TIME [34]: 0 h; TIME [35]: 0.25 h; TIME [36]: 0 h; inhibition [37]: 29%; Ks [38]: 0.23 µM; TIME [39]: 0 h; TIME [40]: 0.75 h; TIME [41]: No enzyme activity; Ks [29]: 0.33 µM; Rate [30]: 1180 ka/Ks; Ka [31]: 391 min⁻¹

— ChEMBL document CHEMBL1125346, “Guanidinophenyl-substituted enol lactones as selective, mechanism-based inhibitors of trypsin-like serine proteases” (J Med Chem, 1992)
